# Hits are enriched below; roughly 2.7% of the tested compounds scored in any of these assays.
# p97 ATPase inh – inhibitors of human p97 ATPase. 220,000 compounds, 0.42% hits. P55072. recombinant p97 ATPase, Kinase-Glo ATP luminescence, 3 h. inhibition, % at 8 µM; in the data active = inhibition above about 15%;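 note: 0% = DMSO vehicle and 100% = wells lacking enzyme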
# Target sequence (P55072 whole entry, looked up): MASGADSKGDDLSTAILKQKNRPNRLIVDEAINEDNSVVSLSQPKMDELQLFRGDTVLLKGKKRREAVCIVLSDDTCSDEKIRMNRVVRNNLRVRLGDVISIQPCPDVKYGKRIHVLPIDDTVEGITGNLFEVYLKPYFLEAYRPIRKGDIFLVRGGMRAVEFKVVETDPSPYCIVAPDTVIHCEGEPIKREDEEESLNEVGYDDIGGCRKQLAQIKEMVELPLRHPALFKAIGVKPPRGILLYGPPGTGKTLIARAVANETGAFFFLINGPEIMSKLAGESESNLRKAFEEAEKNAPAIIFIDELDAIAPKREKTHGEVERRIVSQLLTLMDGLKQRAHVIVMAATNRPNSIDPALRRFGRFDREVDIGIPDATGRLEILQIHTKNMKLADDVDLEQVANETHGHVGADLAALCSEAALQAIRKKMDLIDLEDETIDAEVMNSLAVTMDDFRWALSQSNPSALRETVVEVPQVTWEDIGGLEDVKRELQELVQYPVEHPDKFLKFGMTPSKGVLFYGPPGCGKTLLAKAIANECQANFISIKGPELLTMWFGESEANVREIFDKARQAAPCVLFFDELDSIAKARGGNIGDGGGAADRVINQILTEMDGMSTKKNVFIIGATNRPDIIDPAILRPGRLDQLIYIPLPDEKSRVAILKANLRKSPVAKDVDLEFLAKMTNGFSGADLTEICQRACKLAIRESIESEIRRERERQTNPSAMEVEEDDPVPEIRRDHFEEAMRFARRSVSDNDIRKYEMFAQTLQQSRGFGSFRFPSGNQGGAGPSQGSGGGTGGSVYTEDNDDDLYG
# Wee1 degr inh – human Wee1 degradation inhibition, primary screen | P30291 | HeLa Luc-Wee1K328M stability, luciferase luminescence; 100% = proteasome inhibitor MG132 effect | reporter increase, % at 5 µM | 220,000 compounds, 1.2% hits;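 active = activation above the mean of all tested compounds plus 3 SD, set per screening run, cut at about 8.8% in these data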;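 note: cells exposed to compound for 20 h before luminescence read; 0% = DMSO alone and 100% = MG132 at 30 µM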
# L929 necroptosis – blocks zVAD induced death of L929 cells. L929 zVAD necroptosis rescue, ATP luminescence, 24 h; with zVAD 60 µM. viability rescue, % at 10 µM. 220,000 compounds, 0.38% hits. AID 1377;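 active = activation, scaled between plate controls, above about 75%, limit read from the data; inactive = activation under that limit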;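 note: 0% = zVAD with DMSO and 100% = DMSO alone without zVAD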
# M18AAP inhibitor – PfM18AAP enzyme inhibition. inhibition, % at 7.35 µM. recombinant PfM18AAP, H-Glu-NHMec fluorogenic cleavage. AID 1822. 290,000 compounds, 1.2% hits;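 active = inhibition above the campaign mean inhibition over all tested compounds plus 3 SD, cut at about 28% in these data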;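 note: 0% = plate median of test compound wells and 100% = 2 mM ZnCl2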
# RBBP9 inh – blocks human serine hydrolase RBBP9; O75884; recombinant RBBP9, FP-Rh probe fluorescence polarization; inhibition, % at 7.94 µM; 220,000 compounds, 0.2% hits; AID 1515;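 active = inhibition above the campaign mean of all tested compounds plus 3 SD, cut at about 14% in these data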;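 note: plate controls were DMSO wells with RBBP9 for no effect and wells lacking RBBP9 protein for full effect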
#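 Measured by – fluorescence polarization · Test system – RBBP9 protein · Input – 2.5 µM RBBP9 dispensing solution, before mixing · Measure – percent inhibition from mP, scaled between DMSO and no-protein wells · Benchmarks – DMSO-treated enzyme wells and wells lacking RBBP9 · Times – preincubation 30 min plus labeling 45 min at 25 °C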
# TNF death inh – TNF-alpha cell death inhibition in Jurkat FADD-/- cells; activation (protection from cell death), % at 10 µM; 220,000 compounds, 0.068% hits; Jurkat FADD-/- TNF necroptosis rescue, ATP luminescence, 24 h; 0 = TNF only, 100 = no-TNF cells;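 active = activation, meaning protection from cell death, of at least 50% relative to plate controls; inactive = activation below 50%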;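 note: necroptosis triggered by 40 ng/mL TNF-alpha added together with compound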
# zVAD necrop conf – confirmed blocker of zVAD induced death in L929 cells | shares compounds with L929 necroptosis | L929 zVAD-induced necroptosis rescue, ATP luminescence, 24 h | activation (protection from necroptosis), % at 10 µM | 760 compounds, 16% hits | AID 463117;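 active = mean protection from necroptosis of at least 50% over duplicate tests; inactive = mean protection below 50%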;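 note: 0% = cells with zVAD alone and 100% = vehicle cells without zVAD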
# * hit, by the source's call; · = not tested or not shown.
SMILES,p97 ATPase inh,Wee1 degr inh,L929 necroptosis,M18AAP inhibitor,RBBP9 inh,TNF death inh,zVAD necrop conf
NS(=O)(=O)c1cccc(NC(=O)Nc2ccc(Cl)cc2)c1,3,1,75*,-5,-2,1,3
C(=N\Nc1ccccn1)/c1c[nH]c2ccccc12,3,1,92*,21,0,15,55*
COc1cc(/C=N/Nc2nc3ccccc3s2)ccc1OC(=O)c1ccccc1F,-4,0,75*,4,3,31,75*
Cn1ncc2c(Nc3ccc4ccccc4c3)ncnc21,4,5,92*,3,-8,-3,3
Cc1ccc2c(c1)N(C(=O)NC1CCCCC1)C(C)(C)CC2C (centres undefined),7,-3,82*,2,0,16,81*
CCN1CCN(Cc2ccc(NC(=O)c3cc(NC(=O)c4cnn(-c5ccccc5)c4N)cc(OC)c3)cc2C(F)(F)F)CC1,·,·,80*,·,·,-26,81*
CCOC(=O)N/N=C(\c1ccccc1)C(O)c1ccccc1 (centres undefined),5,0,2,-5,2,1,·
O=C(Nc1ccc(Cl)cc1)N1N=CCC1c1ccccc1 (centres undefined),-2,-1,79*,-5,-11,92*,25
CCN1C(=O)/C(=C2/Sc3ccccc3N2CC)S/C1=N\c1ncn[nH]1,-1,-3,82*,4,0,-3,5
CCOC(=O)c1sc(NC(=O)OC)c(C(=O)OC)c1C,-1,0,1,0,3,-1,·
COc1cc(CO)ccc1OCC(=O)Nc1ccc(Br)cc1,0,1,76*,-1,-2,1,0
CCOC(=O)NC1c2ccccc2Oc2ccccc21,2,-3,0,-12,2,1,·
CC(O)CNc1ccc([N+](=O)[O-])cc1S(=O)(=O)N1CCOCC1 (centres undefined),8,-1,1,4,-1,0,·
CCN(CC)Cc1cc2[nH]c3c4ccc(Cl)cc4ncc3c2cc1OC,14,-1,81*,7,-3,-29,73*
CC(C)c1ccc(C(=O)NC(=S)Nc2ccc3[nH]c(=O)[nH]c3c2)cc1,9,-3,81*,0,-1,-6,28
COc1ccc(/C=N/Nc2cc(OC)ncn2)cc1,-1,-2,78*,-11,-10,6,28
COC(=O)c1cccc(Nc2ccc([N+](=O)[O-])cn2)c1,-2,5,45,-5,-12,3,·
CNC(=O)c1ccccc1NC(=O)C1CC(=O)N(C(C)C)C1 (centres undefined),·,·,·,26,·,·,·
O=C(N/N=C/c1ccc(-c2ccccc2[N+](=O)[O-])o1)c1cccnc1,3,1,0,8,2,-8,·
Cc1cccc(NC(=O)Nc2cc(C)cc(C)n2)c1,-3,1,76*,3,-5,0,3
O=C(c1ccc(F)cc1)c1ccc(N2CCCCC2)cc1,·,·,·,16,·,·,·
CN1CCN(C(=O)CCC(=O)O)CC1,7,2,0,-6,-3,5,·
Clc1ccc(/C=N/Nc2ccccn2)cc1,-4,0,81*,-7,-9,18,45
Cc1ccc2c(c1)N(CC(=O)NCCC1=CCCCC1)C(=O)c1cccnc1O2,·,·,·,-9,·,·,·
Fc1ccc(Cn2ccc(-c3cnc(-c4ccccc4)s3)n2)cc1,-1,2,0,1,-4,0,·
SMILES,p97 ATPase inh,Wee1 degr inh,L929 necroptosis,M18AAP inhibitor,RBBP9 inh,TNF death inh,zVAD necrop conf
CCN(CC)S(=O)(=O)c1ccc(OC)c(NC(=O)c2ccc([N+](=O)[O-])cc2)c1,-1,-2,4,-2,-5,0,·
CC(=O)Nc1cc(-c2ccc(Cl)cc2)[nH]n1,7,0,87*,-5,-1,0,37
CC(C)Cn1c(-c2nn(C)cc2Cl)n[nH]c1=S,1,1,0,12,-13,-1,·
CSc1ccccc1OCc1cc(C(=O)N2CCN3CCCC3C2)no1 (centres undefined),·,·,·,-16,·,·,·
CC(C)c1ccc(NC(=O)CCNC(=O)N2CC(=O)Nc3ccccc32)cc1,·,·,·,2,·,·,·
Cc1ccc(/C=C2/SC(=S)N(CC(=O)Nc3ncc(Cc4ccc(C)cc4)s3)C2=O)cc1,2,-1,75*,2,-8,-1,0
CN1CCc2nc3ccc(Cl)cc3c(-c3ccccc3Cl)c2C1,-9,-1,-1,7,-18,-2,·
COC(=O)c1ccc(OCC(=O)c2ccc(O)cc2O)cc1,1,-2,1,-14,1,0,·
Cc1cc(=O)[nH]c(N/N=C/c2ccc(OC(=O)c3cccnc3)cc2)n1,6,-2,0,-12,0,2,·
CN(c1cccc(NC(=O)CSc2ccc(Cl)cc2)c1)S(C)(=O)=O,-4,8,75*,1,-4,-7,3
O=C(Nc1nccs1)c1ccc(S(=O)(=O)NCC2CCCCC2)cc1,0,3,123*,-3,-9,-5,52*
Oc1ccc(/C=N/Nc2ncc(Br)cn2)c(O)c1,-3,0,92*,52*,-1,31,3
CCOc1ccc(NC(=O)CCS(=O)(=O)c2ccc(C)cc2)cc1,·,·,·,1,·,·,·
CN(CC(=O)Nc1ccc(F)c(F)c1F)C(=O)c1ccc(=O)[nH]c1,·,·,·,4,·,·,·
COC(=O)c1cc(S(=O)(=O)C(C)C)c(S(C)=O)s1 (centres undefined),5,2,77*,-1,2,2,11
Brc1csc(/C=N/Nc2nc3ccccc3s2)c1,-6,8.9*,76*,-5,8,7,2
C/C(=N\Nc1ccc(C(F)(F)F)cn1)c1ccc(S(=O)(=O)NCc2ccco2)cc1,-3,8,0,5,-5,2,·
CC(C)CCN(C(=S)Nc1cccc(F)c1)C1CCN(C(C)C)CC1,1,4,-1,1,-7,1,·
N#Cc1c(N)nc2c(c1-c1ccccc1)CCC2,5,1,79*,-1,1,-5,8
CS(=O)(=O)N1CCc2cc(C(=O)Nc3ccc(COCC(F)(F)F)cc3)ccc21,·,·,·,10,·,·,·
Cc1noc(C)c1/C=N/Nc1ccccn1,5,0,82*,-3,2,45,73*
CC1=C(C(=O)O)N2C(=O)C(NC(=O)c3nn(C)cc3Cl)C2SC1 (centres undefined),0,3,0,2,-3,-5,·
